Screening results from PubChem BioAssay.
MrgX1 agonist = agonists of human MrgX1 receptor, primary screen, HEK293 cells, Fluo-4 calcium flux; Fluo-4 calcium fluorescence, agonist mode; active compounds read high; Mas-related G-protein coupled receptor member X1 (Homo sapiens), Q96LB2; B-score at 10 µM; 310,000 tested, 0.44% active;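 active means calcium response B-score plate-corrected fluorescence ratio at least 3 library SD, with starting fluorescence B-score inside 5 SD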
Target sequence (Q96LB2 whole entry, looked up): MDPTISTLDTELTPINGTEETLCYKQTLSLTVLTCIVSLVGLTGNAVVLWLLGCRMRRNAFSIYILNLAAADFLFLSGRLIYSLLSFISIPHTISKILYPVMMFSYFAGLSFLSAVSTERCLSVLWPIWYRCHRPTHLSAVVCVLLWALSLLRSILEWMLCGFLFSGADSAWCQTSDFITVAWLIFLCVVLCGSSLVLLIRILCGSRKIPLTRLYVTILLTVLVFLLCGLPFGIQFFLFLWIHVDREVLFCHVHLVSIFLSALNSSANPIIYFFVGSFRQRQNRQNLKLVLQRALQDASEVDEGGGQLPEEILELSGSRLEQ
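times = overnight plating, then 30 min 37 °C plus 30 min room-temperature dye loading | assay system = stable human MrgX1 HEK293 cell line | input = fifteen thousand cells per well | signal = kinetic calcium dye fluorescence, Fluo-4 NW | dosing = compound delivered in addition one of three | read-out = B-scored fluorescence response ratio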
RGS4 inh = RGS4 inhibitors, primary screen, cell-based, HEK293 M3R inducible RGS4, calcium flux | Regulator of G-protein signaling 4 (Homo sapiens), P49798 | Fluo-4 calcium flux; active compounds read high; triggered by carbachol at its EC20 | B-score at 10 µM | 310,000 tested, 0.45% active;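 active means B-score, a plate-corrected calcium signal, over three deviations above library mean, with baseline fluorescence within five deviations of library mean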;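 further: RGS4 expression induced by doxycycline in cells with stable M3 receptor; B-score is computed from the integrated fluorescence ratio over baseline after carbachol; higher B-score means a larger calcium signal and so more RGS4 inhibition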
Target sequence (P49798 whole entry, looked up): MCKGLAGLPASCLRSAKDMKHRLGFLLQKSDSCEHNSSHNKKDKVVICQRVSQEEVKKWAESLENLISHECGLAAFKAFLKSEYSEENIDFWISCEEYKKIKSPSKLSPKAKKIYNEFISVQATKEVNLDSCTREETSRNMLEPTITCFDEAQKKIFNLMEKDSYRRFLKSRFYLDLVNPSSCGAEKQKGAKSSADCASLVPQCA
MrgX1 allo act = positive allosteric modulators of MrgX1, primary screen, HEK293 cells, Fluo-4 calcium flux; FDSS; active compounds read high; B-score at 10 µM; AID 588675, 2011; Mas-related G-protein coupled receptor member X1 (Homo sapiens), Q96LB2; 310,000 tested, 0.63% active;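 active means plate-corrected calcium response at least 3 library SD above typical, normal starting fluorescence, not activating the receptor alone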;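 further: compound read alongside a low EC10 to EC30 dose of BAM8-22 agonist; peak minus trough fluorescence over baseline measured at the second addition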
RGS4 pot = RGS4 potentiators or activators, primary screen, cell-based, HEK293 M3R inducible RGS4, calcium flux; AID 463111, 2010; 310,000 tested, 0.92% active; B-score at 10 µM; carbachol calcium flux Fluo4; active compounds read low;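 active means B-score of the integrated calcium signal more than 4 SD below the library mean, with starting fluorescence not abnormally high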;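 further: negative B-score means reduced calcium response which marks RGS4 activation or potentiation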
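System – HEK293 FlpIn-TREx cells, stable M3R, doxycycline-inducible RGS4 · Reagent – ECmax carbachol challenge · Times – compound preincubation 20 min at room temperature before agonist · Technique – Fluo4 fluorescence kinetic imaging of calcium · Measure – B score of integrated Fluo4 ratio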
MrgX1 antagonist = antagonists of human MrgX1 receptor, primary screen, HEK293 cells, Fluo-4 calcium flux; BAM8-22 antagonism; active compounds read low; 310,000 tested, 1.3% active; Mas-related G-protein coupled receptor member X1 (Homo sapiens), Q96LB2; B-score at 10 µM;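 active means calcium-response B-score plate-corrected more than 3 library SD below zero, starting fluorescence within 5 deviations, no agonist response on first addition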;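 further: peak minus trough fluorescence over baseline after final BAM8-22 challenge near maximal dose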
RGS4 inh valid = enhanced carbachol calcium response, M3R/RGS4 cells, RGS4 inhibitor project, cell-based, validation screen, HEK293 M3R/RGS4, calcium flux; shares compounds with RGS4 inh; carbachol calcium Fluo-4 fluorescence; carbachol added at its EC20; 0 = buffer wells, 100 = carbachol control; 1,700 tested, 65% active; AID 492999, 2010; calcium response, % at 10 µM;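 active means duplicate-averaged calcium response above the buffer-only control mean plus 5 SD of those controls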;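 further: integrated fluorescence ratio F max minus min over baseline F0; higher response in RGS4-induced cells means RGS4 inhibition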
RGS4 uninduced = carbachol calcium response in non-induced M3R cells, confirmation, counter-screen for RGS4 inhibitor project, cell-based, HEK293 M3R. shares compounds with RGS4 inh. carbachol calcium Fluo-4; submaximal (EC20) carbachol stimulus; buffer wells 0%, carbachol control wells 100%. activity (percent), % at 10 µM. 1,900 tested, 20% active. AID 493000, 2010; call rule not given here;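 further: RGS4 induction absent so cells express M3R without RGS4; higher means more calcium signal and flags a non-specific hit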
RGS4 inh ctr2 = second counter-screen for RGS4 inhibitors: non-induced cells without carbachol; AID 493001; 1,900 tested, 22% active; HEK293 M3R/RGS4 non-induced, Fluo-4 calcium, no carbachol; normalised: buffer wells 0%, carbachol wells 100%; calcium response (agonist-mode artifact), % at 10 µM; shares compounds with RGS4 inh;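 active means duplicate-averaged calcium rise in uninduced cells above buffer wells' mean plus 5 SD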
An asterisk follows results filed as active; i = inactive; nt = no result shown. Only some compounds are listed: those with a hit (about 3.5% of all), similar ones and a draw of the others.

SMILES	MrgX1 agonist	RGS4 inh	MrgX1 allo act	RGS4 pot	MrgX1 antagonist	RGS4 inh valid	RGS4 uninduced	RGS4 inh ctr2
CCOc1ccc(N2CC(C(=O)Nc3ccccc3C(=O)N3CCOCC3)CC2=O)cc1 (stereo unspecified)	i	i	i	i	i	nt	nt	nt
O=C(CN1CCN(c2ccc(O)cc2)CC1)NC(c1ccccc1)c1ccccc1	i	12.9*	i	i	i	i	i	i
Cc1noc(C)c1COC(=O)c1cccc(S(=O)(=O)N2CCOCC2)c1	i	i	i	i	i	nt	nt	nt
CCOC(=O)C1CCN(C(=O)c2ccc3c(Cl)c4c(nc3c2)CCCC4)CC1	i	i	i	i	i	nt	nt	nt
Cc1ccccc1CN1C(=O)c2ccccc2S(=O)c2ccc(C(=O)NCCCN3CCOCC3)cc21 (stereo unspecified)	i	i	i	i	i	nt	nt	nt
O=C(O)c1cccc(N2C(=O)c3ccc(Oc4ccc(Cl)cc4)cc3C2=O)c1	i	i	i	i	i	nt	nt	nt
O=C(NCc1ccc(F)cc1)c1ccc(S(=O)(=O)Nc2cccc(C(F)(F)F)c2)cc1	i	5.25*	i	i	i	15.5%*	i	18.5%*
Cc1sc2ncn(CCC(=O)O)c(=O)c2c1C	i	i	i	i	i	nt	nt	nt
Cc1c(OCC(=O)N[C@@H](CSCc2ccccc2)C(=O)O)ccc2c3c(c(=O)oc12)CCC3	nt	4.9*	nt	i	nt	i	i	i
O=C(/C=C/c1ccccn1)c1cc(Br)ccc1O	i	6.96*	i	i	i	11.5%*	35.5%*	i
COc1ccc(S(=O)(=O)NCCC(=O)NCc2ccc(F)cc2)cc1	i	i	i	i	i	nt	i	i
CC(C)(C)c1ccc(-c2nc(NCc3cccnc3)c3ccccc3n2)cc1	i	8.63*	i	i	i	18.0%*	i	i
Oc1oc(-c2ccccc2)nc1/C=N/c1nccs1	i	i	i	i	i	nt	nt	nt
CSCCCN1CCCC(CO)(Cc2ccccc2F)C1 (stereo unspecified)	i	i	i	i	i	nt	nt	nt
CC(=O)Nc1ccc(S(=O)(=O)Nc2nnc(Cc3ccc(Cl)cc3)s2)cc1	i	i	i	i	i	nt	nt	nt
COc1ccc(CN(CC2CCC(C(=O)O)CC2)C(=S)Nc2cc(Cl)ccc2OC)cc1 (stereo unspecified)	i	i	i	i	i	nt	nt	nt
Cc1ccc(NC(=O)c2oc3ccc(S(=O)(=O)N4CCOCC4)cc3c2C)c(C)c1	i	i	i	i	i	nt	nt	nt
CC1=C(C(=O)c2ccccc2)C(c2cccc([N+](=O)[O-])c2)NC(=S)N1 (stereo unspecified)	i	10.4*	i	i	i	23.0%*	33.0%*	i
Cc1ccc(C(C)C)cc1OCCCCN1CCCC1	i	i	i	i	i	nt	nt	nt
COC(=O)c1sc(N2C(=O)C(O)=C(C(=O)c3ccc(C)o3)C2c2cc(OC)ccc2OC)nc1C (stereo unspecified)	i	7.33*	i	i	i	46.0%*	47.0%*	i
Cc1cc(NC(=O)CSc2nnc(-c3cccs3)n2N)no1	i	i	i	i	i	nt	nt	nt
S=c1[nH]nc(-c2ccncc2)n1/N=C/C(Cl)=C\c1ccccc1	i	9.84*	i	i	i	20.5%*	44.0%*	i
